1 molecule from ChEMBL document CHEMBL3407438, “Discovery of potent, orally bioavailable, small-molecule inhibitors of WNT signaling from a cell-based pathway screen” (J Med Chem, 2015) can be followed below.

Data set [1] can be described thus: Drug metabolism in human liver microsome at 10 uM after 30 mins by LC-MS analysis. The class given is ADME. Conditions: liver microsomes, read-out: Drug metabolism.
Data set [2] can be described thus: Drug metabolism in mouse liver microsome at 10 uM after 30 mins by LC-MS analysis. The class given is ADME. Particulars: liver microsomes, read-out: Drug metabolism. (In general: Liver microsomes are vesicles of endoplasmic reticulum, rich in cytochrome P450 enzymes.)
Data set [3] can be described thus: Inhibition of WNT signaling in human 7dF3 cells preincubated at 20 uM for 2 hrs before beta-estradiol addition measured after 24 hrs by luciferase reporter assay. The class given is cell-based.
Data set [4] can be described thus: Cytotoxicity against human 7dF3 cells. The format is cell-based.
A short description of data set [5]: cells. Conditions: Homo sapiens, 7dF3. The format is cell-based.
Data set [6] can be described thus: Dissociation constant, pKa of the compound. The format is physicochemical.
A short description of data set [7]: Inhibition of WNT signaling in human T-Rex HEK293 Tet-O cells harboring constitutively active deltaN-LRP6 after 4 days by luciferase reporter assay. Conditions: HEK293, 96 h. The format is cell-based. The method in brief:
(§1)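 HEK293 T-Rex Tet-O cells stably carrying TCF-firefly luciferase-IRES-GFP reporter plus Tet-inducible cDNA (ΔN-LRP6, Dvl2, Axin-GID, ΔN-β-catenin or VP16-TCF4) introduced by FLP-FRT recombination; seeded from frozen at 40 000/well; day 3 compound added, eight concentrations 30 μM to 14 nM (final), with doxycycline hyclate; day 4 cells lysed, firefly luciferase luminescence read.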

Data set [8] can be described thus: Inhibition of WNT signaling in human T-Rex HEK293 Tet-O cells harboring Dvl2 after 4 days by luciferase reporter assay. The class given is cell-based. Particulars: HEK293, 96 h. The method in brief: as §1
Background: Reporter assays use an easily measured gene product as a stand-in for the process of interest.

The nature of data set [9]: Inhibition of WNT signaling in human T-Rex HEK293 Tet-O cells harboring dominant negative form of Axin GSK3beta-interacting domain after 4 days by luciferase reporter assay. The class given is cell-based. Particulars: HEK293, 96 h. The method in brief:
as §1

A short description of data set [10]: Inhibition of WNT signaling in human T-Rex HEK293 Tet-O cells harboring degradation resistant form of beta-catenin after 4 days by luciferase reporter assay. The class given is cell-based. Conditions: HEK293, 96 h. The procedure, abridged:
as §1

Data set [11] is described as follows: Inhibition of WNT signaling in human T-Rex HEK293 Tet-O cells harboring constitutively active VP16-TCF in absence of beta-catenin after 4 days by luciferase reporter assay. The class given is cell-based. Particulars: HEK293, 96 h. The method in brief: as §1
The nature of data set [12]: Aqueous solubility of the compound. The format is physicochemical. Conditions: buffer.
Data set [13] can be described thus: Apparent permeability in human Caco2 cells after 2 hrs by LC-MS/MS analysis. The format is ADME, cell-based, Caco-2. Conditions: caco-2, 2 h. For orientation: Caco-2 monolayers are a common model of the intestinal barrier.
In data set [14] the target is Voltage-gated inwardly rectifying potassium channel KCNH2 (Homo sapiens, UniProt Q12809). Description: Inhibition of human ERG.
Chain of Voltage-gated inwardly rectifying potassium channel KCNH2 (Q12809 whole entry): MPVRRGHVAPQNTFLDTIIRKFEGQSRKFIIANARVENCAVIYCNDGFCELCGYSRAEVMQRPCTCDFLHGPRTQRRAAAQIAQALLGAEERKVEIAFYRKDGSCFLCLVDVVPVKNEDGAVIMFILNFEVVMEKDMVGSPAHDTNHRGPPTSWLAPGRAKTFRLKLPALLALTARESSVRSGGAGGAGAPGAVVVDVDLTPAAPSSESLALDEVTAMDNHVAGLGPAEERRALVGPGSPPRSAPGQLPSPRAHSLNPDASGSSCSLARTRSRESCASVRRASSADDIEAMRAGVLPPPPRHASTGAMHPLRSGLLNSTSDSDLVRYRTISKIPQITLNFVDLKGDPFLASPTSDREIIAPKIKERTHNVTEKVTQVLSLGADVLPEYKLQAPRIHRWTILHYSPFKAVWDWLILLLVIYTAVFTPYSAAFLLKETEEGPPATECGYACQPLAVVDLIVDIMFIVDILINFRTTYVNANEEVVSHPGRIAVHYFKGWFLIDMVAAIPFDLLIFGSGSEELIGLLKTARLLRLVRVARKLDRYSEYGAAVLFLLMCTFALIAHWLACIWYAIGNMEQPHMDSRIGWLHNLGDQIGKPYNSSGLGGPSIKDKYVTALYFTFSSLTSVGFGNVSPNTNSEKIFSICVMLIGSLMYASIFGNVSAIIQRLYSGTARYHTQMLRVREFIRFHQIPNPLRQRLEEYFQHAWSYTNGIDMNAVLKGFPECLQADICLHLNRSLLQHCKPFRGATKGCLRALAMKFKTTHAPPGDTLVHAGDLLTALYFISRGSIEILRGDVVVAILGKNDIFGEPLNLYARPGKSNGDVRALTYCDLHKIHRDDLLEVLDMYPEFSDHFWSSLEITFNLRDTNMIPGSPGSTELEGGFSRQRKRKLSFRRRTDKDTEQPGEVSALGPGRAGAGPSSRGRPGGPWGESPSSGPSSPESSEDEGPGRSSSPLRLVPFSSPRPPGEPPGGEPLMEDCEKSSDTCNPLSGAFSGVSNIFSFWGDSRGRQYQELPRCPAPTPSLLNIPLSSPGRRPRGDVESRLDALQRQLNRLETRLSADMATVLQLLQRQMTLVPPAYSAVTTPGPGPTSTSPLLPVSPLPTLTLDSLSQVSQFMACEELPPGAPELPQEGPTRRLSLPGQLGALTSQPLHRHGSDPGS
The target in data set [15] is Cytochrome P450 2C9 (Homo sapiens, UniProt P11712). Description: Inhibition of CYP2C9 (unknown origin). The format is ADME. Particulars: human.
Chain of Cytochrome P450 2C9 (P11712 whole entry): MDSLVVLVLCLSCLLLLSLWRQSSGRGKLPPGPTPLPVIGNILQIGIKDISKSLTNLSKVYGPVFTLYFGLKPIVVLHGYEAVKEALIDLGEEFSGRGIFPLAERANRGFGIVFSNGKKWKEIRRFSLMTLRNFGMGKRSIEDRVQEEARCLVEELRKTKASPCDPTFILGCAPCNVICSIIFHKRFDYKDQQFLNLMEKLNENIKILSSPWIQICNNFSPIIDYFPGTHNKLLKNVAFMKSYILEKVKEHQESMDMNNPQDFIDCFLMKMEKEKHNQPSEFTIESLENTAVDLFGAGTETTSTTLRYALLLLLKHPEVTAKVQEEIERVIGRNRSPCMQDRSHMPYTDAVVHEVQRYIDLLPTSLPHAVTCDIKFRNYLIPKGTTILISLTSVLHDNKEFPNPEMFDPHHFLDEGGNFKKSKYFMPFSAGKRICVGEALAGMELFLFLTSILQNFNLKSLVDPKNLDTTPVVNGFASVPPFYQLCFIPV
Data set [16] has as its target T1, Cytochrome P450 1A2 (Homo sapiens, UniProt P05177).
T1 sequence (P05177 whole entry): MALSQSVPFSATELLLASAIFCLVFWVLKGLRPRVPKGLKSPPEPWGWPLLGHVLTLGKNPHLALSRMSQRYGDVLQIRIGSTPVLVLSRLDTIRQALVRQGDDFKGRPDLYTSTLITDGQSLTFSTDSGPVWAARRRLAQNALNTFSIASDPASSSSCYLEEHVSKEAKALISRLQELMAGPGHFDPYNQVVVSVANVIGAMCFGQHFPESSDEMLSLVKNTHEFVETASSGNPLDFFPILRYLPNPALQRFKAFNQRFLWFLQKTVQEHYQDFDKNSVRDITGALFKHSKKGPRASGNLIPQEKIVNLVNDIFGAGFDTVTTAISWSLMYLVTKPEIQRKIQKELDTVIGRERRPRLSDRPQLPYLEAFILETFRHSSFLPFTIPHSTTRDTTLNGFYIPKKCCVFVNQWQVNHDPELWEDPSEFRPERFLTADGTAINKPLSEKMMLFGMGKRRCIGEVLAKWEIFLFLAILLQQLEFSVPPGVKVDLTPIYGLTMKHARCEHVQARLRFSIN
Briefly: Inhibition of CYP1A2 (unknown origin). The format is ADME.

For data set [17], the target named is T2, Cytochrome P450 2C8 (Homo sapiens, UniProt P10632).
T2 sequence (P10632 whole entry): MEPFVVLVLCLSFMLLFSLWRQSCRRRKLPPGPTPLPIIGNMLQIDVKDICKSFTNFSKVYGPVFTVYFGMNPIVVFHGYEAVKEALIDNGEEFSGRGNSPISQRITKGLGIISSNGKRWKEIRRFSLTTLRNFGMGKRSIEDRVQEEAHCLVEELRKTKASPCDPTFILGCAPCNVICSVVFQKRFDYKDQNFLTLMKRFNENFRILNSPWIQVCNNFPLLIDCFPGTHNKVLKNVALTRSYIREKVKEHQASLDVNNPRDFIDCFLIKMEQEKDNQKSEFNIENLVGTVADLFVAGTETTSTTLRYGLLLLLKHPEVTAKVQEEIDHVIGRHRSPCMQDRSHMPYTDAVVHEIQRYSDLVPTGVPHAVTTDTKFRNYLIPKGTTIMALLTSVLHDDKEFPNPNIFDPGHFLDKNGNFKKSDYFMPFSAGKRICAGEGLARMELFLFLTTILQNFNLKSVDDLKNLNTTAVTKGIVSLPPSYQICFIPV
Briefly: Inhibition of CYP2C8 (unknown origin). The format is ADME.

The target of data set [18] is Cytochrome P450 3A4 (Homo sapiens, UniProt P08684). Description: Inhibition of CYP3A4 (unknown origin). The format is ADME.
Chain of Cytochrome P450 3A4 (P08684 whole entry): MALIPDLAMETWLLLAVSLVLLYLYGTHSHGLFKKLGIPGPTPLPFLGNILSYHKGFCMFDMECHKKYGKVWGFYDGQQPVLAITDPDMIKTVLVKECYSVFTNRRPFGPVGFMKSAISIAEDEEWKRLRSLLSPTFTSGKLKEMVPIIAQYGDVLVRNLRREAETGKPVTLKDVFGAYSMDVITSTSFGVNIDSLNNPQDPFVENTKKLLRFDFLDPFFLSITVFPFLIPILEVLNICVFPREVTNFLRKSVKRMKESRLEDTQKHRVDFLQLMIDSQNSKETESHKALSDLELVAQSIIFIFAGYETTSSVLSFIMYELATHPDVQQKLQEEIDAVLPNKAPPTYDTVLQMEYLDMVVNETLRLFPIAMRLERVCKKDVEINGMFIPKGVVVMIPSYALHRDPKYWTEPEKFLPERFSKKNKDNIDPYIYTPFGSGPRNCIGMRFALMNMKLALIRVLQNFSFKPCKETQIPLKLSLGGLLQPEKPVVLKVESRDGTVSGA
The target of data set [19] is Cytochrome P450 2C19 (Homo sapiens, UniProt P33261). Description: Inhibition of CYP2C19 (unknown origin). The class given is ADME.
Chain of Cytochrome P450 2C19 (P33261 whole entry): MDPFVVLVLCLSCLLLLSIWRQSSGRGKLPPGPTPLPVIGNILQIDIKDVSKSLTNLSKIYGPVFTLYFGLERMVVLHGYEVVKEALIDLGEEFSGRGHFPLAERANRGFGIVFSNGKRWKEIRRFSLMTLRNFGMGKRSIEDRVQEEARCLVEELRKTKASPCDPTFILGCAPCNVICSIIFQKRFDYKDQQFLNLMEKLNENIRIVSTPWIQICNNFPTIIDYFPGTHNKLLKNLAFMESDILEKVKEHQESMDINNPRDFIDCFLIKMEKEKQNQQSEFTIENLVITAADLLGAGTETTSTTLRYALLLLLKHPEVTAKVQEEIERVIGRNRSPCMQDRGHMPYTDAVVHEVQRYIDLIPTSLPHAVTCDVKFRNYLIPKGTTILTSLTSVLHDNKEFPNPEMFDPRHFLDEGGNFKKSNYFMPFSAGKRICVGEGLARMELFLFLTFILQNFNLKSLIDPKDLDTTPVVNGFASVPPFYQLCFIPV
The target in data set [20] is Cytochrome P450 2D6 (Homo sapiens, UniProt P10635). Description: Inhibition of CYP2D6 (unknown origin). The format is ADME.
Chain of Cytochrome P450 2D6 (P10635 whole entry): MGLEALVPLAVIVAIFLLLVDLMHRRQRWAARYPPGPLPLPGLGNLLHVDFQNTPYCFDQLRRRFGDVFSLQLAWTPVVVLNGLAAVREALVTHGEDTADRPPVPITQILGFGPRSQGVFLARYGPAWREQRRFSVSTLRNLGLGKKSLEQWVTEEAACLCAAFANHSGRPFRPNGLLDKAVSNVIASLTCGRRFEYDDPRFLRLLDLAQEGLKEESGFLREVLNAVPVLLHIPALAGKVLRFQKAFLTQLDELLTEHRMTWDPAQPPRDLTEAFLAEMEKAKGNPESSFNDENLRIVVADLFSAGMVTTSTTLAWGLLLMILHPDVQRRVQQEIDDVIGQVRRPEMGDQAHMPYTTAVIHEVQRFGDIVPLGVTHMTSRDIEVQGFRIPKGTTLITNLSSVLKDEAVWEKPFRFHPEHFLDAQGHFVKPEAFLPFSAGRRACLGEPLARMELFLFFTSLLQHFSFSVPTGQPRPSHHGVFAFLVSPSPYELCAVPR

Molecules are shown by their SMILES. Activity calls are given as the source filed them. No cut-off for these calls is given here. A value given as a limit tells only on which side of the number the result lay.

In the case of `NC(=O)C1CCN(c2c(Cl)cncc2Cl)CC1`, the metabolised at 0.5 h, 10 µM in [1] was determined as 22%; in data set [2], 41%. Also, the inhibition entry in data set [3] was “Active”. Further, the Activity entry in data set [4] is “Non-toxic”. Also, the half-inhibitory concentration (IC50) in data set [5] came to 1760 nM; in data set [7] it was 910 nM; in data set [8], 1200 nM; in data set [9], 1500 nM; in data set [10] it was 2730 nM; in data set [11] it was 7610 nM. Besides, the IC50 is over 10000 nM in [14] and 7000 nM in data set [18]. The same molecule had a pKa in [6] of 3.5. In [12], this molecule gave a solubility of over 1000 µg/mL. Besides, the apparent permeability coefficient (Papp) in [13] is reported as 36 ×10⁻⁶ cm/s. Also, the “inhibition (INH)” value in data set [15], in data set [16], in [17], in data set [19] and in data set [20] was “Not Active” in each case.

A word on the IC50: it is the concentration needed to halve the response being measured. Usually pKa stands for the pH at which an ionisable group is half protonated. As usually defined, the solubility is the concentration that dissolves in the medium under given conditions. Lower therefore signals a poorly soluble substance. The term Papp denotes a coefficient for how fast a substance crosses the barrier.
